SENP7 block: SENP7 protease inhibitors, primary screen, biochemical, luminescence, uHTS; Sentrin-specific protease 7 (Homo sapiens), Q9BQF6; recombinant SENP7, Z-RLRGG-aminoluciferin luminescence, 40 min; inhibition, % at 5 µM; 330,000 tested, 1.5% active;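 active = inhibition above about 50% at the single test dose, limit read from the data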;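 note: plate controls were DMSO with enzyme for no effect and no enzyme buffer wells for full effect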
Target sequence (Q9BQF6 706-1050 limits assumed): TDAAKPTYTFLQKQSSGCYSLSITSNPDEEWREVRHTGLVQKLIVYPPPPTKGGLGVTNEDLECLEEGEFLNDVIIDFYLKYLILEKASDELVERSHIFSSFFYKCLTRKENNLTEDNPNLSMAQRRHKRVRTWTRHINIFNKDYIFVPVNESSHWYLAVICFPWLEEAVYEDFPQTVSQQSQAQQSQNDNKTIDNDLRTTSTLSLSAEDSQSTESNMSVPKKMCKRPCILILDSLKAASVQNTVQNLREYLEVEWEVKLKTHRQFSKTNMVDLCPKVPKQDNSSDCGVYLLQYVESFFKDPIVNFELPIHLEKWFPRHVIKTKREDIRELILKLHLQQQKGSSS
SENP8 block-1: SENP8 protease inhibitors, primary screen, biochemical, luminescence; Sentrin-specific protease 8 (Homo sapiens), Q96LD8; AID 2540, 2010; 330,000 tested, 1.2% active; purified SENP8, Z-RLRGG-aminoluciferin cleavage; inhibition, % at 10 µM; in the data active = inhibition above about 50%
Target sequence (Q96LD8 whole entry, looked up): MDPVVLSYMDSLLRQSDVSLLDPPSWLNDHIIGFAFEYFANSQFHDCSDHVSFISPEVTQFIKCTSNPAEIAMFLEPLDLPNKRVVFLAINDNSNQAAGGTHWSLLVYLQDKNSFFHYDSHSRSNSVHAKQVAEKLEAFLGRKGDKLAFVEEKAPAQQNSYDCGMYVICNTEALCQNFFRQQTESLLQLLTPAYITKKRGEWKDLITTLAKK
SENP8 block-2: human SENP8 protease inhibitors, primary screen, biochemical, fluorescence, Nedd8 protein substrate, uHTS; recombinant SENP8; inhibition, % at 20 µM; Sentrin-specific protease 8 (Homo sapiens), Q96LD8; AID 602440, 2012; 360,000 tested, 0.64% active; in the data active = inhibition mostly above about 40%, no sharp cut-off; inactive = mostly below about 27%
SENP1 FRET inh: human SENP1 catalytic domain inhibitors, primary screen, biochemical, FRET, uHTS; Sentrin-specific protease 1 (Homo sapiens), Q9P0U3; inhibition, % at 10 µM; 360,000 tested, 0.21% active; recombinant SENP1 catalytic domain, CyPet-SUMO1-YPet FRET cleavage;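 active = inhibition at least 30% at 10 µM, raw YFP signal under a set limit, fluorescence ratio 0.5 to 1.5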;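 note: 0% = enzyme with DMSO and 100% = no enzyme wells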
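Compound: 10 µM single point, 0.5% DMSO; Test system: hSENP1 catalytic domain, recombinant; Timing: 50 min reaction at room temperature; Technique: FRET, CFP and YFP emission; Control set: no-enzyme wells low, DMSO-plus-enzyme wells high control.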
SENP6 inh: SENP6 protease inhibitors, primary screen, biochemical, luminescence, uHTS. Sentrin-specific protease 6 (Homo sapiens), Q9GZR1. Recombinant SENP6 catalytic domain, aminoluciferin luminescence. inhibition, % at 10 µM. 330,000 tested, 1.8% active. AID 2599, 2010;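 active = inhibition above about 50% at the single tested dose, limit read from the data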;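 note: plate controls were DMSO wells with enzyme for no effect and DMSO wells lacking enzyme for full effect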
Apaf-1 inh: inhibitors of human Apaf-1 apoptosome, primary screen, biochemical, DEVD-Rh110 fluorescence, uHTS | Apoptotic protease-activating factor 1 (Homo sapiens), O14727 | reconstituted apoptosome caspase-3 activity | inhibition, % at 20 µM | 330,000 tested, 0.71% active; active = inhibition of at least 40% at 20 µM;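 note: plate controls were DMSO wells for no effect and DEVD-CHO caspase inhibitor wells for full effect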
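System – cell-free apoptosome with Apaf-1, procaspase-3 and caspase-9 · Buffer or medium – pH 7.5 Hepes buffer with CHAPS, BSA, DTT · Also added – cytochrome c with DEVD-Rh110 · Times – 30 min compound preincubation, 50 min activation, room temperature · Technique – Rh110 fluorescence intensity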
SENP8 inh conf: human SENP8 protease inhibitors, confirmation, biochemical, Nedd8 protein substrate, single concentration; shares compounds with SENP8 block-2; purified SENP8, Nedd8-AMC/pro-Nedd8 cleavage fluorescence, 30 min; inhibition, % at 25 µM; 1,400 tested, 15% active; in the data active = inhibition mostly above about 39%, no sharp cut-off; inactive = mostly below about 34%
SENP1 inh conf: human SENP1 catalytic domain inhibitors, confirmation, biochemical, FRET endpoint, single concentration; shares compounds with SENP1 FRET inh; recombinant SENP1, CyPet-SUMO1-YPet FRET cleavage; inhibition, % at 10 µM; 520 tested, 34% active; AID 651678, 2012; in the data active = inhibition mostly above about 35%, no sharp cut-off; inactive = mostly below about 32%;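 note: 0% = enzyme with DMSO and 100% = no enzyme control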
SENP1 kinetic: human SENP1 catalytic domain inhibitors, confirmation, biochemical, kinetic FRET, single concentration; recombinant SENP1, CyPet-SUMO1-YPet FRET kinetic cleavage; 520 tested, 26% active; shares compounds with SENP1 FRET inh; inhibition, % at 10 µM; in the data active = inhibition mostly above about 32%, no sharp cut-off; inactive = mostly below about 29%;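 note: 0% = DMSO with enzyme and 100% = no enzyme substrate only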
Numbers without * were called inactive; nt = not tested or not shown; ! = not active in a repeat. A selection: hits, their analogues and other compounds. The true share with any hit is near 2.9%.

SMILES | SENP7 block | SENP8 block-1 | SENP8 block-2 | SENP1 FRET inh | SENP6 inh | Apaf-1 inh | SENP1 inh conf | SENP1 kinetic | others
COc1ccccc1CN1C(=O)C(Cc2ccccc2)ON=C1c1ncccc1C (stereo unspecified) | nt | nt | -2 | 4 | nt | nt | nt | nt
COC(=O)CCN(C(=O)c1cc(OC)c(OC)c(OC)c1)c1ccccn1 | 0 | 5 | 8 | 0 | -21 | -10 | nt | nt
N#Cc1c(C(F)(F)F)cc(-c2ccccc2)[nH]c1=O | 0 | -6 | -288 | -112 | -3 | 7 | nt | nt
CCOC(=O)c1c(C#N)c(SCC(=O)Nc2ccc(OC)cc2)nc2c1CN(CC)CC2 | 1 | 4 | -2 | 40* | 10 | -6 | 20 | 11
N#C/C(=C\C=C\c1ccccc1[N+](=O)[O-])c1nc(-c2ccc3c(c2)OCO3)cs1 | -1 | 3 | 26 | 54* | 3 | -22 | 4 | 13
O=C(CNC(=O)c1cccc([N+](=O)[O-])c1)NC1CCCc2ccccc21 (stereo unspecified) | -4 | 3 | 9 | 2 | -6 | 5 | nt | nt
CC(C)(C)OC(=O)N/N=C/c1ccc(N2CCOCC2)s1 | 10 | -3 | -184 | 44* | 3 | 8 | 64* | 43*
COc1ccc(Nc2cc(C)nc3ncnn23)cc1Cl | 1 | 9 | 7 | 29* | -3 | -9 | 35* | 20
COc1cc(Nc2ncnc(N)n2)cc(OC)c1OC | 5 | 3 | 12 | 1 | -21 | 6 | nt | nt
c1ccc(-c2cc3nc(NCc4cccs4)nc(NCc4ccc5occc5c4)c3s2)cc1 | nt | nt | -402 | -4 | nt | nt | nt | nt
Nc1ccc(C2CCCc3nonc32)c2nonc12 (stereo unspecified) | 10 | 2 | 57* | 35* | 27 | 14 | 51* | 28 | SENP8 inh conf=4
COc1cc(/C=C2\CCCc3c2nc2ccccc2c3C(=O)O)cc(Br)c1O | 0 | 0 | -332 | 56* | -7 | 2 | 97* | 67*
COc1cccc(NC2=Nc3cccc4cccc2c34)c1 | -5 | -18 | 1 | 81* | -19 | 14 | 55* | 33*
COc1cc(/C=C/C(=O)OCC(=O)Nc2ccc(C)cc2[N+](=O)[O-])ccc1O | -2 | 3 | 14 | 38* | -5 | -94 | 1 | 7
CCOc1ccc(/C=C/C(=O)Nc2ccc(OC)cc2[N+](=O)[O-])cc1 | 5 | 0 | 41* | 70* | -7 | -1 | 52* | 34* | SENP8 inh conf=5
O=C(N/N=C/c1cccnc1)c1cccc(Br)c1 | 24 | -3 | 4 | 31* | -24 | -6 | -11 | -8
O=C(NCc1cccs1)c1ccc2sc(COCCO)nc2c1 | nt | nt | 10 | -5 | nt | nt | nt | nt
Cc1cccc(CC(C)NC(=O)c2oc3c(F)cccc3c2C)n1 (stereo unspecified) | -14 | -11 | 6 | -3 | -5 | 5 | nt | nt
CC(C)(C)OC(=O)C(Oc1ccccc1[N+](=O)[O-])C(=O)OC(C)(C)C | nt | nt | 29 | 3 | nt | nt | nt | nt
COc1ccc(-c2nc(-c3ccccn3)ncc2S(C)(=O)=O)cc1 | 0 | -8 | 12 | 1 | -11 | 10 | nt | nt
CCn1c(NCc2ccc(N(C)C)cc2)nc2ccccc21 | 0 | -6 | 34 | -4 | -6 | 12 | nt | nt
CCOc1ccc(N2C(=O)C(Cl)=C(Nc3ccccc3O)C2=O)cc1 | -9 | 24 | 6 | 36* | 41 | -6 | 28 | 14
Cc1ccc(-n2ncc3c(=O)n(CC(N)=O)cnc32)cc1C | -7 | -9 | -1 | 1 | -2 | 12 | nt | nt
O=C(NCCSCc1ccccc1)c1ccc(C2SCC(=O)N2Cc2ccccc2)cc1 (stereo unspecified) | 3 | 4 | 5 | 63* | -5 | -9 | 45* | 50*
COc1cccc(C2C3=C(N=c4s/c(=C\c5cccc(O)c5)c(=O)n42)c2ccccc2CC3)c1OC (stereo unspecified) | -7 | -6 | -2 | 50* | -22 | 5 | 26 | 17
SMILES | SENP7 block | SENP8 block-1 | SENP8 block-2 | SENP1 FRET inh | SENP6 inh | Apaf-1 inh | SENP1 inh conf | SENP1 kinetic | others
CCCCC(=O)Nc1c2c(nn1-c1ccc(C)cc1)CS(=O)(=O)C2 | 5 | -1 | 6 | -1 | 5 | 3 | nt | nt
Cc1cccc(-c2c3c(=O)n(C)c(=O)n(C)c3c3cccnn23)c1 | -1 | 5 | 15 | 62* | 19 | 15 | 30* | 28
CC1(C(=O)O)CCCN1C(=O)c1cccc(C(F)(F)F)c1 (stereo unspecified) | nt | nt | 4 | 2 | nt | nt | nt | nt
Brc1ccc(-c2nc3ncccn3c2Nc2ccc3c(c2)OCCO3)o1 | 5 | -2 | -11 | 35* | -32 | 4 | 9 | 3
Cc1cc(C)c2cc(C#N)c(SCC(=O)Nc3cc(C)on3)nc2c1 | 2 | -1 | -61 | 50* | -6 | 3 | -14 | 6
Cc1ccc(NC2=C(C(=O)c3ccccc3)N(C)S(=O)(=O)c3ccccc32)cc1 | 4 | 8 | 46* | 33* | 0 | 16 | 35* | 18 | SENP8 inh conf=33
COc1ccc(-c2ccc3c(c2)S(=O)(=O)c2cccc(C(=O)NCCOc4ccccc4Cl)c2C3=O)cc1OC | -11 | -6 | 12 | 29* | -5 | -3 | 14 | 16
Cc1ccc(-c2nnc(Nc3ccccc3)c3ccccc23)cc1S(=O)(=O)NCC1CCCO1 (stereo unspecified) | 4 | 9 | -130 | -1 | -13 | 38 | nt | nt
Oc1c(Br)cc(Br)cc1/C=N/c1nccs1 | 1 | 2 | -50 | -20 | -12 | 8 | nt | nt
CC(C)CCN(C(=O)C1=COCCO1)c1c(N)n(Cc2ccccc2)c(=O)[nH]c1=O | -3 | -8 | -19 | 34* | -3 | 9 | 9 | 6
Clc1cc2c(nn1)Nc1ccccc1S2 | 0 | -2 | -5 | 31* | -24 | -14 | 15 | 12

Screens as filed in PubChem BioAssay.
